pIC50: −log10 of the molar value. Calls of active or inactive are those of the source. The rule behind the calls is not given here.
Legend:
[1] = system: Trichophyton verrucosum; assay: Antifungal activity against Trichophyton verrucosum measured after 7 days by serial dilution method; type: functional
Outline: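 Broth serial dilution MIC per NCCLS in RPMI 1640 buffered with 0.165 M MOPS; compounds in DMSO diluted in medium. Dermatophytes incubated at 28 °C, read at 7 days. MIC taken as lowest concentration giving ≥80% growth inhibition versus control (turbidity).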

[2] = system: Staphylococcus aureus; assay: Antibacterial activity against Staphylococcus aureus Mu50 infected Balb/c mouse assessed as reduction of bacterial survival in liver at 1.3 mg, ip bid administered for 4.5 days followed by bacterial infection measured after 5 days; type: functional
[3] = system: Staphylococcus aureus; assay: Sensitization of Staphylococcus aureus Newman to H2O2 assessed as reduction in bacterial survival at 1 uM measured after 24 hrs relative to control; type: functional
Outline: (§1)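 Strains grown 24 h in TSB with or without inhibitor, washed twice in PBS, then diluted to 4 × 10^6 CFU per 250 µL reaction. H2O2 added to a final 1.5%. Tubes sealed and held 30 min at 37 °C. Reaction stopped with 1000 U/mL catalase. Survivors counted as CFU by serial dilution on TSA plates and compared with untreated (mock) bacteria.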

[4] = Oral bioavailability in Sprague-Dawley rat at 10 mg/kg administered as single dose; type: ADME, organism-based; details: in vivo
Outline: (§2)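 Male SD rats, 3 per group, single iv 5 mg/kg or oral 10 mg/kg. Blood sampled 0.083 (iv only), 0.25, 0.5, 1, 2, 4, 6, 8, 24 h postdose; plasma separated at 4 °C, stored −80 °C, analysed within 1 week. Parameters from plasma concentration-time data; F from dose-normalized AUC, oral vs iv.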

[5] = system: Staphylococcus aureus; assay: Sensitization of methicillin-resistant Staphylococcus aureus USA400 MW2 to H2O2 assessed as reduction in bacterial survival at 1 uM measured after 24 hrs relative to control; type: functional; outline: as §1
[6] = system: Staphylococcus aureus; assay: Sensitization of methicillin-resistant Staphylococcus aureus Mu50 to H2O2 assessed as reduction in bacterial survival at 1 uM measured after 24 hrs relative to control; type: functional; outline: as §1
[7] = system: Staphylococcus aureus; assay: Sensitization of methicillin-resistant Staphylococcus aureus USA400 MW2 to immune clearance in human whole blood assessed as bacterial survival at 1 uM measured after 24 hrs (reference value: 10.2%); type: functional
[8] = system: Staphylococcus aureus; assay: Inhibition of staphyloxanthin pigment formation in methicillin-resistant Staphylococcus aureus USA300 LAC after 48 hrs by spectrophotometric method; type: functional, organism-based
Outline: (§3)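 MRSA grown in 4 mL TSB with 40 µL compound (2-fold serial dilutions from 20 mM DMSO stock) at 37 °C for 48 h, triplicate. Cells washed twice in PBS, pigment extracted with methanol, OD450 measured; IC50 from dose-response fit.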

[9] = system: Staphylococcus aureus; assay: Inhibition of staphyloxanthin pigment formation in methicillin-resistant Staphylococcus aureus Mu50 after 48 hrs by spectrophotometric method; type: functional, organism-based; details: Mu50, 48 h; outline: as §3
[10] = system: Staphylococcus aureus; assay: Suppression in survival of Staphylococcus aureus Newman at 0.2 mM measured after overnight incubation by spectrophotometric method; type: ADME, organism-based; details: 200 µM
Outline: (§4)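 Compound from 20 mM DMSO stock diluted in TSB to final 0.2 or 0.05 mM; DMSO growth controls; paraffin overlay. Overnight cultures inoculated to final OD600 ≈ 0.05; incubated at 37 °C overnight with OD600 read every 30 min.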

[11] = target: Voltage-gated inwardly rectifying potassium channel KCNH2 (Homo sapiens, UniProt Q12809); assay: Inhibition of human ERG expressed in CHO cells by Qpatch-clamp method; type: cell-based
Sequence of Voltage-gated inwardly rectifying potassium channel KCNH2 (Q12809 whole entry): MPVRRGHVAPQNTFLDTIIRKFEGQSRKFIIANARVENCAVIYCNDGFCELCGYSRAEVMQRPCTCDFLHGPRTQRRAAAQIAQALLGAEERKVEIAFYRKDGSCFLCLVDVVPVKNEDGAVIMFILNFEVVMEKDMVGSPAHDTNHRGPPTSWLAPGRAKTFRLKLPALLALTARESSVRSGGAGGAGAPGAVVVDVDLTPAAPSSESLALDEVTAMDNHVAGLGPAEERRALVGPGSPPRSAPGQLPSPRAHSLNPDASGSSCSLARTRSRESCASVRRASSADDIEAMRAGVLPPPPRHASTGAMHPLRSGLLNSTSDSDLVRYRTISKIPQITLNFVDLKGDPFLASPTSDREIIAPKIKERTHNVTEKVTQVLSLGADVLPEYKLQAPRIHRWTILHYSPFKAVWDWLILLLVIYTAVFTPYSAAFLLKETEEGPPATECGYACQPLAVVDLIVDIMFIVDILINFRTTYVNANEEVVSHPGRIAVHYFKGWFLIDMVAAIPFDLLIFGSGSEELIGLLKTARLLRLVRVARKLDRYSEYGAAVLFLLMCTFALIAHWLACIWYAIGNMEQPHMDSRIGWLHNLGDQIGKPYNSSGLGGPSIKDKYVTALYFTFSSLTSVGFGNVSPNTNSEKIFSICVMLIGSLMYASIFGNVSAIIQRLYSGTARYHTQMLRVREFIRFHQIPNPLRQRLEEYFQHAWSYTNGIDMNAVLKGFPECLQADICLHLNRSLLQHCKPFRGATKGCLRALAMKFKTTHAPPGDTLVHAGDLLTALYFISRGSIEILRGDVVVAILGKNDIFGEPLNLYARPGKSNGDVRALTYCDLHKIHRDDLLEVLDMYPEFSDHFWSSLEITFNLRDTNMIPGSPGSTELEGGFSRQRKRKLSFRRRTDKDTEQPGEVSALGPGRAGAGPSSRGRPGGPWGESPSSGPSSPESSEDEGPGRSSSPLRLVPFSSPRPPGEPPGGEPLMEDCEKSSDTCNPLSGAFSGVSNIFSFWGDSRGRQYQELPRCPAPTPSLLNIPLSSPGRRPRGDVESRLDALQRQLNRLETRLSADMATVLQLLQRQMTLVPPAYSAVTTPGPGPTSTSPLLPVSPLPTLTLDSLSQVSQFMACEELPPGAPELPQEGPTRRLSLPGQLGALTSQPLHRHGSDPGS

[12] = system: Rattus norvegicus; assay: Dose normalized AUC (0 to infinity) in Sprague-Dawley rat at 5 mg/kg, iv administered as single dose; type: ADME, organism-based; details: in vivo; outline: as §2
[13] = system: Staphylococcus aureus; assay: Sensitization of methicillin-resistant Staphylococcus aureus USA400 MW2 to immune clearance in human whole blood assessed as reduction in bacterial survival at 1 uM measured after 24 hrs relative to control; type: functional
Outline: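 Overnight cultures spun down and resuspended in sterile PBS at 1 × 10^7 CFU/mL. 40 µL mixed with 360 µL fresh whole blood from a healthy human volunteer, giving 1 × 10^6 CFU/mL. Incubated 6 h at 37 °C. Surviving CFU counted by plating dilutions on TSA.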

[14] = system: Staphylococcus aureus; assay: Suppression in growth of Staphylococcus aureus Newman at 0.2 mM measured after overnight incubation by spectrophotometric method; type: organism-based; details: in vitro, 200 µM; outline: as §4
[15] = system: Staphylococcus aureus; assay: Sensitization of Staphylococcus aureus USA300 LAC to immune clearance in human whole blood assessed as bacterial survival at 1 uM measured after 24 hrs (reference value: 12.2%); type: functional
[16] = system: Staphylococcus aureus; assay: Antibacterial activity against Staphylococcus aureus USA400 MW2 infected Balb/c mouse assessed as reduction of bacterial survival in kidney at 1.3 mg, ip bid administered for 4.5 days followed by bacterial infection measured after 5 days; type: functional, organism-based
Outline: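 Female BALB/c mice, 6–8 weeks. Compound in sterile water ip once and every 12 h for 108 h, total 50 or 200 mg/kg; water controls. Infected 12 h after first dose with 4 × 10^7 CFU USA400 MW2 (100 µL). Killed 5 days post infection; liver or kidney CFU counted on TSA after homogenising in PBS/0.1% Triton X-100. n = 13; two-tailed Mann-Whitney.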

[17] = system: Staphylococcus aureus; assay: Sensitization of methicillin-resistant Staphylococcus aureus USA400 MW2 to H2O2 assessed as bacterial survival at 1 uM measured after 24 hrs (reference value: 11.7%); type: functional; details: MW2, 24 h
[18] = Total plasma clearance in Sprague-Dawley rat at 5 mg/kg, iv administered as single dose; type: ADME, organism-based; outline: as §2
[19] = target: T1, 4,4'-diapophytoene desaturase (4,4'-diaponeurosporene-forming) (Staphylococcus aureus (strain Newman)) (UniProt O07855); details: Staphylococcus aureus subsp. aureus str. Newman; 1 uM
T1 sequence (whole entry): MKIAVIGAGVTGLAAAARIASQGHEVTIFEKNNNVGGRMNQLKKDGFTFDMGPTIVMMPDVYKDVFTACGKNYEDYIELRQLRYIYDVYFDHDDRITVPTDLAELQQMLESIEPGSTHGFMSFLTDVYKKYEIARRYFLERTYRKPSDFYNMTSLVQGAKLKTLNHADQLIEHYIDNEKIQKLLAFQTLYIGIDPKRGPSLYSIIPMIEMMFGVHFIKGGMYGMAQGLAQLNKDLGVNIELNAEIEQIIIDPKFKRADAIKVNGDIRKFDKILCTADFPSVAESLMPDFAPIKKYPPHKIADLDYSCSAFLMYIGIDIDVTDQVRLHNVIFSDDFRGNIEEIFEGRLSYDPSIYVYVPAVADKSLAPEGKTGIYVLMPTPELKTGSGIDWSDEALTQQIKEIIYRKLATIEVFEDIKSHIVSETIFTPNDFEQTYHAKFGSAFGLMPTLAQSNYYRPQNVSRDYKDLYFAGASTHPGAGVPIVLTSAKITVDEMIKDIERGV

[20] = system: Staphylococcus aureus; assay: Inhibition of staphyloxanthin pigment formation in methicillin-resistant Staphylococcus aureus USA400 MW2 after 48 hrs by spectrophotometric method; type: functional, organism-based; details: MW2, 48 h; outline: as §3

Compound: CN(C/C=C/c1ccc(C(F)(F)F)cc1)Cc1cccc2ccoc12.Cl
- MIC80 (lowest concentration giving ≥80% growth inhibition) [1]: >64 µg/mL
- Activity [2]: 2.94 deltalog10CFU
- fold change (FC) [3]: 30
- bioavailability [4]: 42.2%
- fold change (FC) [5]: 20
- fold change (FC) [6]: 6
- survival at 1 µM [7]: 1.3%
- pIC50 [8]: 8.47
- pIC50 [9]: 9.42
- Activity [10]: Non-toxic
- pIC50 [11]: 5.43
- AUC/dose [12]: 1299.47 ng/mL.hr/(mg/kg)
- fold change (FC) [13]: 8
- Activity [14]: Non-toxic
- survival at 1 µM [15]: 1.2%
- Activity [16]: Active
- survival at 1 µM [17]: 0.6%
- clearance [18]: 54.3 mL/min/kg
- inhibition [19]: Active
- pIC50 [20]: 8.26
